Results: ChEMBL document CHEMBL2146464, “Structure-activity relationship study of nitrosopyrimidines acting as antifungal agents” (Bioorg Med Chem, 2012)
Converted amounts (≈) assume the structure as drawn. The source made the active and inactive calls. The calls are words filed in the database; no cut-off is given here.

Tests used:
Nannizzia gypsea [1] = assay: Fungicidal activity against Microsporum gypseum CCC 115 after 48 hrs by agar plate dilution method; format: functional; details: CCC 115, 48 h
In short: (§1)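 MFC: after the microdilution MIC, material from each clear well was plated onto RPMI-1640 agar buffered with MOPS. Plates incubated at 30 °C and read after 48 h. MFC is the lowest concentration giving total inhibition of visible growth.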

Candida tropicalis [2] = assay: Antifungal activity against Candida tropicalis assessed as growth inhibition at 250 ug/mL by microplate reader analysis; format: functional; details: read-out: GI
[3] = Acute toxicity in bony fish assessed as mortality at 0.8 ug/mL after 48 hrs; details: actinopterygii; read-out: Activity
Cryptococcus neoformans [4] = assay: Antifungal activity against Cryptococcus neoformans ATCC 32264 assessed as growth inhibition at 250 ug/mL after 48 hrs by microplate reader analysis; format: functional; details: ATCC 32264, 48 h, read-out: GI
In short: (§2)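 Microplate growth-inhibition assay in RPMI-1640, compound at final 250–0.98 µg/mL (DMSO ≤1%). Inoculum 1–5 × 10³ CFU/mL. Sterility and DMSO growth controls included. Percent inhibition is computed from blank-corrected OD relative to the growth control, tested in duplicate.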

[5] = Acute toxicity in bony fish assessed as mortality at 5 ug/mL after 96 hrs; details: actinopterygii, 96 h
In short: (§3)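 Guppy (Poecilia reticulata) acute static exposure: 10 fish per concentration in 2 L wide-mouthed jars holding the test solution. Compounds were added from […] to give the final concentrations. Dead fish were counted and removed every 24 h, with general condition noted; percentage mortality was scored at 96 h. Two experiments, each in triplicate.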

Aspergillus niger = assay: Antifungal activity against Aspergillus niger ATCC 9029 at 0.98 to 250 ug/mL by NCCLS broth microdilution method; format: functional, organism-based
In short: (§4)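 MIC by broth microdilution per NCCLS M27-A3/M38-A2 in RPMI-1640 buffered to pH 7.0 with MOPS. Twofold dilutions from 250–0.98 µg/mL, final DMSO ≤1%. Inoculum 1–5 × 10³ CFU/mL. Incubated in a moist dark chamber, 30 °C for Aspergillus and 28–30 °C for dermatophytes. Read visually when control growth allowed. Endpoint is the lowest concentration giving total inhibition of visible growth (MIC100).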

Candida albicans [6] = assay: Antifungal activity against Candida albicans ATCC 10231 assessed as growth inhibition at 7.8 ug/mL after 24 hrs by microplate reader analysis; format: functional; details: ATCC 10231, 24 h, read-out: GI
In short: (§5)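 96-well RPMI-1640 wells with compound at final 250–0.98 µg/mL (DMSO ≤1%). Inoculum 100 µL, 1–5 × 10³ CFU/mL, 200 µL final. Each well includes growth (DMSO, no compound) and sterility controls. % inhibition = 100 − (CTW−SCW)/(GCW−SCW) × 100, run in duplicate.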

Candida tropicalis [7] = assay: Antifungal activity against Candida tropicalis assessed as growth inhibition at 125 ug/mL by microplate reader analysis; format: functional; details: read-out: GI
[8] = Acute toxicity in bony fish assessed as mortality at 1.6 ug/mL after 24 hrs; details: actinopterygii; read-out: Activity
Candida albicans [9] = assay: Antifungal activity against Candida albicans ATCC 10231 assessed as growth inhibition at 15.6 ug/mL after 24 hrs by microplate reader analysis; format: functional; details: ATCC 10231, 24 h, read-out: GI; in short: as §5
Trichophyton rubrum [10] = assay: Fungicidal activity against Trichophyton rubrum CCC 110 after 48 hrs by agar plate dilution method; format: functional; details: CCC 110, 48 h
In short: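 Samples from each clear well of the MIC broth microdilution tray were plated onto RPMI-1640 agar buffered with MOPS. That tray had compounds twofold diluted in RPMI (pH 7.0, MOPS) from 250–0.98 µg/mL with inoculum of 1–5 × 10³ CFU/mL, incubated at 28–30 °C for dermatophytes. Plates were incubated at 30 °C and read at 48 h. MFC was taken as the lowest concentration giving total inhibition of visible growth.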

Cryptococcus neoformans [11] = assay: Antifungal activity against Cryptococcus neoformans ATCC 32264 assessed as growth inhibition at 125 ug/mL after 48 hrs by microplate reader analysis; format: functional; details: ATCC 32264, 48 h, read-out: GI; in short: as §2
Candida tropicalis [12] = assay: Antifungal activity against Candida tropicalis by microplate reader analysis; format: functional
Candida albicans [13] = assay: Fungicidal activity against Candida albicans ATCC 10231 after 48 hrs by agar plate dilution method; format: functional; details: ATCC 10231, 48 h; in short: as §1
Candida albicans [14] = assay: Antifungal activity against Candida albicans ATCC 10231 after 48 hrs by NCCLS broth microdilution method; format: functional; details: ATCC 10231, 48 h, read-out: MIC100
In short: (§6)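 Yeast MIC by NCCLS M27-A3 broth microdilution in RPMI-1640 buffered to pH 7.0 with MOPS. Twofold dilutions of 250–0.98 µg/mL, final DMSO ≤1%. Inoculum 1–5 × 10³ CFU/mL. Incubated at 30 °C in a moist dark chamber. Read visually at 48 h. MIC100 is the lowest concentration with no visible growth versus drug-free control.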

Nannizzia gypsea [15] = assay: Antifungal activity against Microsporum gypseum CCC 115 by NCCLS broth microdilution method; format: functional; details: read-out: MIC100; in short: as §4
Candida albicans [16] = assay: Antifungal activity against Candida albicans ATCC 10231 assessed as growth inhibition at 125 ug/mL after 24 hrs by microplate reader analysis; format: functional; details: ATCC 10231, 24 h, read-out: GI; in short: as §5
Cryptococcus neoformans [17] = assay: Antifungal activity against Cryptococcus neoformans ATCC 32264 assessed as growth inhibition at 62.5 ug/mL after 48 hrs by microplate reader analysis; format: functional; details: ATCC 32264, 48 h, read-out: GI; in short: as §2
Aspergillus fumigatus = assay: Antifungal activity against Aspergillus fumigatus ATCC 26934 at 0.98 to 250 ug/mL by NCCLS broth microdilution method; format: functional, organism-based; in short: as §4
Candida tropicalis [18] = assay: Antifungal activity against Candida tropicalis assessed as growth inhibition at 31.25 ug/mL by microplate reader analysis; format: functional; details: read-out: GI
Aspergillus flavus = assay: Antifungal activity against Aspergillus flavus ATCC 9170 at 0.98 to 250 ug/mL by NCCLS broth microdilution method; format: functional, organism-based; in short: as §4
Candida albicans [19] = assay: Antifungal activity against Candida albicans ATCC 10231 after 24 hrs by microplate reader analysis; format: functional; details: ATCC 10231, 24 h; in short: as §5
Candida albicans [20] = assay: Antifungal activity against Candida albicans ATCC 10231 assessed as growth inhibition at 3.9 ug/mL after 24 hrs by microplate reader analysis; format: functional; details: ATCC 10231, 24 h, read-out: GI; in short: as §5
Candida tropicalis [21] = assay: Antifungal activity against Candida tropicalis assessed as growth inhibition at 3.9 ug/mL by microplate reader analysis; format: functional; details: read-out: GI
Candida tropicalis [22] = assay: Antifungal activity against Candida tropicalis assessed as growth inhibition at 15.6 ug/mL by microplate reader analysis; format: functional; details: read-out: GI
Cryptococcus neoformans [23] = assay: Antifungal activity against Cryptococcus neoformans ATCC 32264 assessed as growth inhibition at 15.6 ug/mL after 48 hrs by microplate reader analysis; format: functional; details: ATCC 32264, 48 h, read-out: GI; in short: as §2
Candida albicans [24] = assay: Antifungal activity against Candida albicans ATCC 10231 assessed as growth inhibition at 31.25 ug/mL after 24 hrs by microplate reader analysis; format: functional; details: ATCC 10231, 24 h, read-out: GI; in short: as §5
Cryptococcus neoformans [25] = assay: Antifungal activity against Cryptococcus neoformans ATCC 32264 assessed as growth inhibition at 3.9 ug/mL after 48 hrs by microplate reader analysis; format: functional; details: ATCC 32264, 48 h, read-out: GI; in short: as §2
Cryptococcus neoformans [26] = assay: Antifungal activity against Cryptococcus neoformans ATCC 32264 after 48 hrs by microplate reader analysis; format: functional; details: ATCC 32264, 48 h; in short: as §2
Cryptococcus neoformans [27] = assay: Antifungal activity against Cryptococcus neoformans ATCC 32264 assessed as growth inhibition at 31.25 ug/mL after 48 hrs by microplate reader analysis; format: functional; details: ATCC 32264, 48 h, read-out: GI; in short: as §2
Candida albicans [28] = assay: Antifungal activity against Candida albicans ATCC 10231 assessed as growth inhibition at 62.5 ug/mL after 24 hrs by microplate reader analysis; format: functional; details: ATCC 10231, 24 h, read-out: GI; in short: as §5
[29] = tested on: Trichophyton mentagrophytes; assay: Fungicidal activity against Trichophyton mentagrophytes ATCC 9972 after 48 hrs by agar plate dilution method; format: functional; details: ATCC 9972, 48 h; in short: as §1
Cryptococcus neoformans [30] = assay: Antifungal activity against Cryptococcus neoformans ATCC 32264 assessed as growth inhibition at 7.8 ug/mL after 48 hrs by microplate reader analysis; format: functional; details: ATCC 32264, 48 h, read-out: GI; in short: as §2
Cryptococcus neoformans [31] = assay: Antifungal activity against Cryptococcus neoformans ATCC 32264 after 48 hrs by NCCLS broth microdilution method; format: functional; details: ATCC 32264, 48 h, read-out: MIC100; in short: as §6
Candida tropicalis [32] = assay: Antifungal activity against Candida tropicalis assessed as growth inhibition at 7.8 ug/mL by microplate reader analysis; format: functional; details: read-out: GI
Trichophyton rubrum [33] = assay: Antifungal activity against Trichophyton rubrum CCC 110 by NCCLS broth microdilution method; format: functional; details: read-out: MIC100; in short: as §4
Cryptococcus neoformans [34] = assay: Fungicidal activity against Cryptococcus neoformans ATCC 32264 after 48 hrs by agar plate dilution method; format: functional; details: ATCC 32264, 48 h; in short: as §1
Candida tropicalis [35] = assay: Antifungal activity against Candida tropicalis assessed as growth inhibition at 62.5 ug/mL by microplate reader analysis; format: functional; details: read-out: GI
[36] = tested on: Trichophyton mentagrophytes; assay: Antifungal activity against Trichophyton mentagrophytes ATCC 9972 by NCCLS broth microdilution method; format: functional; details: read-out: MIC100; in short: as §4
Candida tropicalis [37] = assay: Antifungal activity against Candida tropicalis after 48 hrs by NCCLS broth microdilution method; format: functional; details: read-out: MIC100; in short: as §6
[38] = Acute toxicity in bony fish assessed as mortality at 0.4 ug/mL after 96 hrs; details: actinopterygii; read-out: Activity; in short: as §3
Candida tropicalis [39] = assay: Fungicidal activity against Candida tropicalis after 48 hrs by agar plate dilution method; format: functional; in short: as §1
Candida albicans [40] = assay: Antifungal activity against Candida albicans ATCC 10231 assessed as growth inhibition at 250 ug/mL after 24 hrs by microplate reader analysis; format: functional; details: ATCC 10231, 24 h, read-out: GI; in short: as §5

COc1nc(N)c(N=O)c(OCc2ccccc2)n1
MFC (Nannizzia gypsea [1]): 62.5 µg/mL (≈ 240 µM) | inhibition of growth at 250 µg/mL (Candida tropicalis [2]): 100% | mortality at 48 h, 0.8 ug/mL [3]: 100% | inhibition of growth at 250 µg/mL (Cryptococcus neoformans [4]): 100% | Activity [5]: Non-toxic | Activity (Aspergillus niger): inactive | inhibition of growth at 7.8 µg/mL (Candida albicans [6]): 56.9% | inhibition of growth at 125 µg/mL (Candida tropicalis [7]): 100% | mortality at 24 h, 1.6 ug/mL [8]: 100% | inhibition of growth at 15.6 µg/mL (Candida albicans [9]): 99.6% | MFC (Trichophyton rubrum [10]): 125 µg/mL (≈ 480 µM) | inhibition of growth at 125 µg/mL (Cryptococcus neoformans [11]): 100% | MIC50 (Candida tropicalis [12]): 7.8 µg/mL (≈ 30 µM) | MFC (Candida albicans [13]): 62.5 µg/mL (≈ 240 µM) | MIC (Candida albicans [14]): 31.2 µg/mL (≈ 120 µM) | MIC (Nannizzia gypsea [15]): 62.5 µg/mL (≈ 240 µM) | inhibition of growth at 125 µg/mL (Candida albicans [16]): 100% | inhibition of growth at 62.5 µg/mL (Cryptococcus neoformans [17]): 100% | Activity (Aspergillus fumigatus): inactive | inhibition of growth at 31.25 µg/mL (Candida tropicalis [18]): 100% | Activity (Aspergillus flavus): inactive | MIC50 (Candida albicans [19]): 7.8 µg/mL (≈ 30 µM) | inhibition of growth at 3.9 µg/mL (Candida albicans [20]): 47.2% | inhibition of growth at 3.9 µg/mL (Candida tropicalis [21]): 19.7% | inhibition of growth at 15.6 µg/mL (Candida tropicalis [22]): 96.7% | inhibition of growth at 15.6 µg/mL (Cryptococcus neoformans [23]): 80.2% | inhibition of growth at 31.25 µg/mL (Candida albicans [24]): 100% | inhibition of growth at 3.9 µg/mL (Cryptococcus neoformans [25]): 49.2% | MIC50 (Cryptococcus neoformans [26]): 3.9 µg/mL (≈ 15 µM) | inhibition of growth at 31.25 µg/mL (Cryptococcus neoformans [27]): 88.1% | inhibition of growth at 62.5 µg/mL (Candida albicans [28]): 100% | MFC [29]: 125 µg/mL (≈ 480 µM) | inhibition of growth at 7.8 µg/mL (Cryptococcus neoformans [30]): 78.1% | MIC (Cryptococcus neoformans [31]): 62.5 µg/mL (≈ 240 µM) | inhibition of growth at 7.8 µg/mL (Candida tropicalis [32]): 56.7% | MIC (Trichophyton rubrum [33]): 125 µg/mL (≈ 480 µM) | MFC (Cryptococcus neoformans [34]): 125 µg/mL (≈ 480 µM) | inhibition of growth at 62.5 µg/mL (Candida tropicalis [35]): 100% | MIC [36]: 125 µg/mL (≈ 480 µM) | MIC (Candida tropicalis [37]): 31.2 µg/mL (≈ 120 µM) | mortality at 96 h, 0.4 ug/mL [38]: 0% | MFC (Candida tropicalis [39]): 62.5 µg/mL (≈ 240 µM) | inhibition of growth at 250 µg/mL (Candida albicans [40]): 100%
